This is a sample that favours compounds with a hit; in the whole collection about 5.9% have one here.
Rev-RRE block = HIV-1 Rev-RRE binding inhibitors, primary screen, biochemical, FRET, protein-RNA interaction; hit rate 0.79% among 97,000; inhibition, % at 8 µM; Rev peptide-RRE RNA binding;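 active means inhibition above the screen-wide mean plus 3 SD, cut at about 35% in these data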;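 further: 0% = median DMSO wells and 100% = median Neomycin B control wells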
Target sequence (P05866 whole entry, looked up): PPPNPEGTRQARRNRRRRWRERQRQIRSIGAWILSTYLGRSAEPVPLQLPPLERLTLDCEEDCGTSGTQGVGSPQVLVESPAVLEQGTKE
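Material: labelled RRE RNA duplex and labelled Rev peptide / Buffer or medium: HEPES pH 7.5 salt buffer with EDTA / Compound dosing: single point, 8 µM final nominal compound concentration / Benchmarks: DMSO low control, neomycin B high control / Timing: 5 min preincubation and 15 min binding, 25 °C / Technique: FRET fluorescence readout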
Measles CPE = compounds protecting cells from measles virus cytopathic effect, primary screen, measles RdRp inhibitor project, single point, MLSMR library, absorbance; protection (pct of control), % at 4 µM; hit rate 1.5% among 140,000; Measles virus-infected cells, CPE protection; in the data active means protection mostly above about 24%, no sharp cut-off; inactive means mostly below about 26%
Pyk2 oligo antag = antagonists of Pyk2 self-association, primary screen, Q293 cells, FERM NanoBiT luminescence, HTS | hit rate 0.83% among 99,000 | hits give low values | AID 1347419, 2020 | z-score (the deposit names both 25 µM and 10 µM);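 active means Z-score of -3 or lower, scaled per plate to the spread of control and sample wells; inactive means z-score above -3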;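 further: negative z-score means lost luminescence so less FERM oligomerization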
hDAT+cocaine = changed hDAT dopamine uptake under cocaine IC80, either direction, primary screen, cocaine antagonist project, cell-based, LLC-PK1 hDAT, [14C]-dopamine uptake, MLSMR; Sodium-dependent dopamine transporter (Homo sapiens), Q01959; LLC-PK1 hDAT cells, [14C]-dopamine uptake with cocaine IC80; actives deviate in either direction; B-score at 10 µM; hit rate 1.3% among 110,000;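 active means Z score or B-score, a plate-position-corrected score, falls beyond the plate's 99.7% confidence bounds, in either direction; inactive means both scores lie inside the 99.7% bounds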;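 further: scored against the spread of the other compound wells on the same plate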
Target sequence (Q01959 whole entry, looked up): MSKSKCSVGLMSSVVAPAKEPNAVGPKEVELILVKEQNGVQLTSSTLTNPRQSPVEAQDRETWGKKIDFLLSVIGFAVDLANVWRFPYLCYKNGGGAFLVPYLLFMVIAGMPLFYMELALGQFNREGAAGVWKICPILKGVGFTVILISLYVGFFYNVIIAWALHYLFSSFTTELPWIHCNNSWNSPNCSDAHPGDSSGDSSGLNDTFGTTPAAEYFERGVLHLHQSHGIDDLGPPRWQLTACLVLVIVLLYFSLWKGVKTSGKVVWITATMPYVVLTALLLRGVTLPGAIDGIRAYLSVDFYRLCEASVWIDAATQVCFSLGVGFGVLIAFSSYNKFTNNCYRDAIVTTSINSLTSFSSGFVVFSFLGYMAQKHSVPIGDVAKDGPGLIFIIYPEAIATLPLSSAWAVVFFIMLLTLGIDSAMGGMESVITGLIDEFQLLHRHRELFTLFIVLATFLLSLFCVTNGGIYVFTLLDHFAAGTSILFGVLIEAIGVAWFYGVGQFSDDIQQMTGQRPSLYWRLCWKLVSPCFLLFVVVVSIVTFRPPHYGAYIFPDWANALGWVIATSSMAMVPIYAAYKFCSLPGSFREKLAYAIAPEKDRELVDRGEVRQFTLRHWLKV
Cav3 T inh = Cav3.2 calcium influx blockers – cell-based, Fluo-4 calcium fluorescence, FDSS, MLSMR library, primary screen | Voltage-dependent T-type calcium channel subunit alpha-1H (Homo sapiens), O95180 | Cav3.2-expressing cells; hits give low values | B-score at 10 µM | hit rate 4% among 100,000 | AID 449739, 2010;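 active means single-dose well whose peak fluorescence ratio is a statistical outlier from its plate by either plate-standardised score or position-corrected B-score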
Phagocyt inh = inhibitors of macrophage phagocytosis, primary screen, imaging, J774A.1 cells, IgG beads. hit rate 0.07% among 110,000. J774A.1 macrophage IgG-bead phagocytosis. AID 1029, 2008. inhibition, % at 5 µM;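 active means inhibition above the mean of the plate negative controls plus 5 SD, cut at about 13% in these data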;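 further: phagocytic index as fraction of beads internalized from green versus red external bead signal; plate controls were DMSO negative control for no effect and cytochalasin-D positive control for full effect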
An asterisk follows results filed as active; . = not tested or not shown; + = active, no number.

SMILES | Rev-RRE block | Measles CPE | Pyk2 oligo antag | hDAT+cocaine | Cav3 T inh | Phagocyt inh
CC(C)C[C@H]1COCCS(=O)(=O)N1Cc1cccc(F)c1 | . | . | . | -0.34 | 0.015 | .
CSc1cc(-c2ccc(Cl)cc2)c(C(=O)N2CCCC2)s1 | 11 | 9 | -1 | 0.97 | -4.4* | 0
CCOC(=O)C1C(c2cc(OC)c(OC)c(OC)c2)NC(=S)NC1(O)C(F)(F)F (stereo not given) | -2 | 11 | 0.13 | 0.56 | 0.39 | 0
O=C1c2ccccc2C(=O)N1CCc1csc(-c2ccccc2)n1 | 7 | 39* | -0.45 | -0.76 | -1.4 | 0
COc1ccccc1NS(=O)(=O)c1cccc(C(=O)OCC(=O)Nc2cc(C)on2)c1 | 8 | 18 | -0.65 | 0.31 | -4.8* | 2
COc1ccccc1CNC(=O)C1CCN(Cc2nc(-c3cccc(Cl)c3)oc2C)CC1 | 6 | . | 3.7 | 1.4 | -5.8* | -1
Clc1cc(Sc2ccc(Br)cc2)nnc1-c1ccccc1 | 8 | 5 | -2.9 | -0.42 | -5.3* | .
COc1ccc(N2CCN(C(=S)Nc3cc(C)ccc3C)CC2)cc1 | 1 | 10 | 1.8 | -4.7* | 0.59 | .
S=C(N/N=C/c1ccccc1)N1CCOCC1 | . | 3 | . | . | . | 0
Cc1cc(C(=O)OCC(=O)NCCc2ccccc2)c(C)o1 | -1 | 7 | 0.58 | 1.2 | -0.85 | 1
CCOC(=O)C1=C(C)NC(=O)NC1c1cn(-c2ccccc2)nc1-c1cccs1 (stereo not given) | . | 4 | -1.6 | 1.5 | -0.99 | -1
CCCNC(=S)N1CCN(CC)CC1 | . | 29 | . | . | . | -6
CC1CN(S(=O)(=O)c2ccc(C(=O)Nc3ccc(S(=O)(=O)Nc4ncccn4)cc3)cc2)CC(C)O1 (stereo not given) | . | 5 | . | . | . | -6
CC(C)N(C(=O)CSc1nn2c(=O)c(C(C)(C)C)nnc2s1)c1ccccc1 | 8 | 7 | -1 | 0.72 | -10* | -1
CCCCN1C(=O)C(O)(CC(=O)c2ccco2)c2cc(Br)ccc21 (stereo not given) | . | 9 | . | -0.55 | -0.26 | 2
CC1(C)Cc2ccccc2-c2nnc(-c3ccc(O)cc3)n21 | -1 | 8 | -0.3 | . | . | .
COC(=O)CSc1nnc(CSc2nc(C)cc(C)n2)n1Cc1ccco1 | 4 | 7 | -1.2 | -0.04 | 0.025 | 1
CC1(C)N=C(SCC(=O)Nc2ccc(Cl)cc2)C(c2ccccc2)=N1 | 19 | 30 | -0.15 | 1.8 | -5.2* | .
CC(=O)c1ccc(NC(=O)CSCCO)cc1 | 2 | 13 | -0.21 | -0.9 | -1.4 | -2
CCCC(=O)N=C1SC2CS(=O)(=O)CC2N1c1ccc(-c2nc3ccc(C)cc3s2)cc1 (stereo not given) | . | 38 | . | . | . | 1
O=C(O)CCCCCNc1ccc2nsnc2c1[N+](=O)[O-] | . | 9 | . | . | . | 1
Cc1sc2nc(SCC(=O)N3CCN(CCO)CC3)n(-c3ccccc3)c(=O)c2c1C | . | 12 | 0.15 | 0.62 | -1.5 | +
Cc1ccc2cc(CN(Cc3ccco3)C(=O)NCc3ccccc3)c(=O)[nH]c2c1C | 1 | 9 | -1.6 | 0.38 | -4.3* | -1
Nc1oc2ccc(F)cc2c(=O)c1C=O | . | 8 | . | . | . | -1
C[C@@H]1CC[C@@]2(O[C@@H](CCO)C[C@@H](O)[C@@H]2O)O1 | . | . | . | -0.085 | -0.038 | .
SMILES | Rev-RRE block | Measles CPE | Pyk2 oligo antag | hDAT+cocaine | Cav3 T inh | Phagocyt inh
O=c1[nH]c(=O)n(Cc2ccco2)c2c1C(C(F)(F)F)(C(F)(F)F)N=C(CCc1ccccc1)N2 | 7 | 8 | -4* | 0.62 | -3.2 | .
CCN1CCN(Cc2nc3c(c(=O)n(C)c(=O)n3C)n2CCCc2ccccc2)CC1 | . | . | . | . | . | 0
COc1ccc(S(=O)(=O)Nc2ccc(F)c(F)c2)cc1Cl | 2 | 4 | -1.2 | -0.69 | -3.8 | 1
COc1cc(/C=N/NC(=O)c2ccc(O)cc2)ccc1Oc1ccc([N+](=O)[O-])cn1 | . | 21 | . | . | . | -11
Cc1ccc(-n2c(O)c(C=NCc3ccccn3)c3ccccc3c2=O)cc1C | . | 21 | . | . | . | -6
CC1(C)OC(=O)C(=CNc2cccc(C(=O)O)c2)C(=O)O1 | 1 | 5 | -0.65 | -7* | 1.3 | -2
CCOC(=O)C1(C)/C(=N/Nc2ccccc2Cl)C(=O)C(=O)N1c1ccccc1 (stereo not given) | 2 | 3 | -1.6 | 0.13 | -4.9* | 2
CC(=O)Nc1cccc(Oc2ncnc3scc(-c4ccc(C(C)C)cc4)c23)c1 | . | 60* | . | . | . | -4
O=C(c1cccc(N2C(=O)C3CC=CCC3C2=O)c1)N1CCN(c2ccccc2)CC1 (stereo not given) | -4 | 12 | -0.02 | . | . | .
Cc1ccccc1[C@@H]1C(C#N)=C(N)S[C@H]1C(=O)c1ccccc1 | 7 | 24 | -1.9 | -0.03 | -2.1 | 0
Cc1ccc(N(C(=O)Cc2c[nH]c3ccccc23)C(C(=O)NC2CCCCC2)c2ccco2)cc1 (stereo not given) | 3 | 15 | 2.1 | -0.059 | -4.8* | 0
COc1ccc2c(c1)C1CC(C)(NC(=O)C1S(=O)(=O)c1ccc(F)cc1)O2 (stereo not given) | . | 69* | . | . | . | -8
COC(=O)[C@@H](NC(=O)O[C@@H]1C(=O)c2ccc(OC)cc2O[C@H]1c1cccc(C(F)(F)F)c1)C(C)C | . | 7 | . | . | . | .
CCn1c(O)c(/C=N/N=C/c2ccccc2)c2ccc(C3=NNC(=O)CC3)cc21 | 57* | 21 | -2.3 | 2.4 | 0.31 | 0
Cc1[nH]n(-c2ncc(-c3ccccc3)s2)c(=O)c1C(c1ccc(Br)cc1)C(C#N)C#N (stereo not given) | . | 34 | . | . | . | -5
O=S(=O)(NCCSc1ccccc1)c1ccc2c(c1)OCCO2 | 4 | 16 | -1.8 | 0.62 | -5* | .
CNc1oc(-c2ccc(C)cc2)nc1P(=O)(c1ccccc1)c1ccccc1 | -4 | 6 | -0.5 | . | -4.3* | .
CCCCCCn1c(N2CCN(c3ccccc3)CC2)nc2c1c(=O)[nH]c(=O)n2C | . | 5 | 0.06 | -0.1 | -5.7* | .
COC(=O)c1ccc(COC(=O)CCC(=O)c2cccs2)cc1 | . | 17 | . | . | . | -4
CCn1c(COc2ccccc2)nnc1SCC(=O)Nc1cc(OC)ccc1OC | 15 | 12 | -0.08 | 1.7 | -0.12 | .
CC(C)NC(=O)COc1ccc(/C=N/NS(=O)(=O)c2ccccc2)cc1 | -2 | 8 | 0.56 | 0.57 | -1.1 | -3
COc1cc(/C=N/N(C)c2ccccc2)cc(Cl)c1O | 2 | 4 | -3* | -0.13 | 0.99 | -3

Screens (PubChem BioAssay)
